Assay results from different studies.
Protocols differ between the studies behind these lines.
Target: Mitogen-activated protein kinase kinase kinase 7 (MAP3K7, Homo sapiens, UniProt O43318)

N[C@@H]1CCN(c2nccc(-c3cnn4ncccc34)n2)C1 — remaining binding (binding; 1 µM): 91%
O=C1NC(=O)c2cc(Nc3ccc(F)cc3)c(Nc3ccc(F)cc3)cc21 — remaining signal (cell-free assay; 0.5 µM): 98.8%
COc1cc(Nc2cnc(C#N)c(O[C@H](C)CN(C)C)n2)ncc1-c1cnn(C)c1 — remaining activity (enzyme activity, inhibitor, radiometric; 1 µM): 97%
CCN(CC)CCNC(=O)c1c(C)[nH]c(/C=C2\C(=O)Nc3ccc(F)cc32)c1C — inhibition (enzyme activity, inhibitor; 10 µM): 92%
C[C@@]1(Cc2ccc(C#N)cc2)C(=O)N(c2cc(Cl)cc(Cl)c2)c2ncc(C(=O)NC3(c4nc(C5CCC5)no4)CC3)n21 — remaining binding (cell-free assay, competition with immobilised ligand; 1 µM): 96%
FC(F)(F)Oc1cccc(-c2cnc3ccc(-c4ccncc4)nn23)c1 — activity vs control (enzyme activity, inhibitor, radiometric; 1 µM): 58%
Cc1cc(NC(=O)c2cccc3cc(-c4cccc5[nH]nc(N)c45)ccc23)ccc1F — activity vs control (enzyme activity, inhibitor; 0.1 µM): 100%
CS(=O)(=O)CCNCc1ccc(-c2ccc3ncnc(Nc4ccc(OCc5cccc(F)c5)c(Cl)c4)c3c2)o1 — remaining signal (cell-free assay; 0.5 µM): 89%
Cc1ccc(Nc2nccc(N(C)c3ccc4c(C)n(C)nc4c3)n2)cc1S(N)(=O)=O — inhibition (enzyme activity, inhibitor; 0.3 µM): -8%
COc1cccc2c(NCc3ccccc3)nc(-n3c(N)nc4ccccc43)nc12 — inhibition (target engagement in cells, inhibitor, chemoproteomics; 20 mM): -6.3%
Cn1c(=O)n(-c2ccc(C(C)(C)C#N)cc2)c2c3cc(-c4cnc5ccccc5c4)ccc3ncc21 — remaining activity (enzyme activity, inhibitor; 10 µM): 67%
C=CC(=O)Nc1cc(Nc2nccc(Nc3cc(Cl)c(F)cc3C(C)(C)O)n2)c(OC)cc1N1CC[C@@H](N(C)C)C1 — inhibition (enzyme activity, inhibitor; 1 µM): 21%
CC(C)(O)[C@H]1CC[C@H](Nc2ccc3ncc(-c4cccc(C(F)(F)F)c4)n3n2)CC1 — remaining activity (enzyme activity, inhibitor; 1 µM): 107%
Cc1cc(C)c(-n2ccn3nc(-c4cccnc4)cc23)cc1NC(=O)c1cc(C#N)cc(S(F)(F)(F)(F)F)c1 — remaining binding (cell-free assay, competition with immobilised ligand; 0.1 µM): 66.2%
CN1CC(Oc2cnc(C#N)cc2-c2ccn3nc(NC(=O)C4CC4)cc3c2)C1 — inhibition (enzyme activity, inhibitor; 1 µM): 8%
O=c1nc(-c2ccccn2)sc2ccccc12 — remaining binding (binding, competition with immobilised ligand; 1 µM): 78%
CCN(CC)c1ccc(C2=NNC(=O)CC2C)cc1[N+](=O)[O-] (stereo not drawn) — remaining activity (enzyme activity, inhibitor; 10 µM): 107%
CS(=O)(=O)N1CCCC(NC(=O)[C@H](CCC2CCCCC2)NC(=O)c2ccc(CNc3ncnc4c3nnn4-c3ccccc3)cc2)C1 (stereo partly drawn) — remaining binding (cell-free assay, competition with immobilised ligand; 0.1 µM): 100%
Nc1ncnc2occ(-c3ccc(NC(=O)Nc4cc(C(F)(F)F)ccc4F)cc3)c12 — remaining signal (cell-free assay, inhibitor; 20 µM): 3.7%
CC1=C(C#N)C(c2ccc3c(c2)c(NC(=O)c2ccccc2C)nn3C)C(C#N)=C(C)N1 — remaining binding (cell-free assay, competition with immobilised ligand; 1 µM): 74%
COc1cc(Cl)c(C(=O)N[C@@H](CN[C@H]2CC[C@@H](N)CC2)Cc2ccc(C#N)cc2)cc1-c1ccc(CN[C@H](C)c2ccc(C)cc2)o1 — remaining activity (enzyme activity, inhibitor; 1 µM): 96%
C[C@H](c1ccc(F)cc1)N(Cc1cccc(C(=O)O)c1)C(=O)c1cnc2ccccc2c1 — remaining binding (cell-free assay, competition with immobilised ligand; 1 µM): 100%
Oc1cccc(-c2nc(N3CCOCC3)c3oc4ncccc4c3n2)c1 — remaining activity (enzyme activity, inhibitor; 10 µM): 79%
CN(C(=O)c1ccccc1)c1cc(N(C)c2ccc3c(c2)CCc2ccc(C(=O)NCCN4CCOCC4)cc2C3=O)ccc1F — remaining binding (cell-free assay, competition with immobilised ligand; 1 µM): 100%
Cc1sc(C(=O)NC2COC2)cc1-n1cc(NC(=O)Nc2c(F)cccc2Cl)cn1 — remaining activity (enzyme activity, inhibitor; 10 µM): 98.4%
COc1cc2ncnc(Nc3ccc(F)c(Cl)c3)c2cc1OCCCN1CCOCC1 — remaining signal (cell-free assay; 0.5 µM): 91.3%
COc1ccc2cc(OCC3(C(=O)O)CN(C(=O)c4ccc(F)cc4)C3)ccc2c1 — remaining binding (cell-free assay, competition with immobilised ligand; 1 µM): 96%
